Laboratory results published in ChEMBL document CHEMBL1154093, “New azoles with potent antifungal activity: design, synthesis and molecular docking” (2009).
In brackets after ≈: the same amount, converted by molar mass. Activity calls are given as the source filed them. The rule behind the calls is not given here.

Assays:
Candida albicans [1] = experiment: Antifungal activity against Candida albicans after 24 hrs by serial dilution method; assay type: functional
In short: (§1)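 NCCLS broth microdilution in RPMI 1640 buffered with 0.165 M MOPS, with strains from ATCC or clinical isolates. Compounds were dissolved in DMSO and serially diluted in medium. Yeasts were incubated at 35 °C and read at 24 h for Candida or 72 h for C. neoformans. MIC was the lowest concentration giving ≥80% turbidity inhibition versus the growth control.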

Aspergillus fumigatus = experiment: Antifungal activity against Aspergillus fumigatus after 7 days by serial dilution method; assay type: functional; settings: 168 h
In short: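 Filamentous fungus (ATCC or clinical isolate) was tested by NCCLS microdilution in MOPS-buffered (0.165 M) RPMI 1640. Compounds were dissolved in DMSO and serially diluted in medium, and growth was scored at 7 days. MIC was the lowest concentration producing ≥80% inhibition of turbidity compared with the untreated control.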

Nannizzia gypsea = experiment: Antifungal activity against Microsporum gypseum after 7 days by serial dilution method; assay type: functional; settings: 168 h
In short: (§2)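 Dermatophytes (ATCC or clinical isolates) were tested by NCCLS serial dilution in RPMI 1640 with 0.165 M MOPS, incubated at 28 °C and read at 7 days. Compounds were taken up in DMSO and diluted in medium. MIC was the lowest concentration reducing turbidity by at least 80% relative to the drug-free growth control.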

Candida tropicalis = experiment: Antifungal activity against Candida tropicalis after 24 hrs by serial dilution method; assay type: functional; in short: as §1
Trichophyton rubrum = experiment: Antifungal activity against Trichophyton rubrum after 7 days by serial dilution method; assay type: functional; settings: 168 h; in short: as §2
Cryptococcus neoformans = experiment: Antifungal activity against Cryptococcus neoformans after 72 hrs by serial dilution method; assay type: functional; in short: as §1
Candida albicans [2] = experiment: Antifungal activity against multidrug-resistant Candida albicans after 24 hrs by serial dilution method; assay type: functional
In short: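 Broth serial dilution in 96-well plates per NCCLS recommendations; RPMI 1640 buffered with 0.165 M MOPS as medium. Compounds dissolved in DMSO, serially diluted in growth medium. Strains from ATCC or clinical isolates. Yeasts incubated at 35 °C, read at 24 h for Candida. MIC = lowest concentration giving turbidity at or below 80% inhibition versus growth control.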

Candida parapsilosis = experiment: Antifungal activity against Candida parapsilosis after 24 hrs by serial dilution method; assay type: functional, organism-based; in short: as §1

`Nc1cccc(OCCCN2CCN(CC(O)(Cn3cncn3)c3ccc(F)cc3F)CC2)c1` (racemic) gave an MIC80 (Candida albicans [1]) of 1 µg/mL (≈ 2.12 µM), an MIC80 (Aspergillus fumigatus) of over 64 µg/mL and an MIC80 (Nannizzia gypsea) of 64 µg/mL (≈ 135 µM). For the same compound, the MIC80 (Candida tropicalis) was 1 µg/mL (≈ 2.12 µM), the MIC80 (Trichophyton rubrum) was 4 µg/mL (≈ 8.46 µM) and the MIC80 (Cryptococcus neoformans) was 16 µg/mL (≈ 33.9 µM). For the same compound, the MIC80 (Candida albicans [2]) was 0.25 µg/mL (≈ 0.529 µM) and the Activity (Candida parapsilosis) was “Active”.

Compound `Cc1cccc(OCCCN2CCN(CC(O)(Cn3cncn3)c3ccc(F)cc3F)CC2)c1` (racemic) has an MIC80 (Candida albicans [1]) of 0.0156 µg/mL (≈ 0.0331 µM), an MIC80 (Aspergillus fumigatus) of 16 µg/mL (≈ 33.9 µM) and an MIC80 (Nannizzia gypsea) of 1 µg/mL (≈ 2.12 µM). The MIC80 (Candida tropicalis) was 0.0625 µg/mL (≈ 0.133 µM), the MIC80 (Trichophyton rubrum) was 0.25 µg/mL (≈ 0.53 µM) and the MIC80 (Cryptococcus neoformans) was 1 µg/mL (≈ 2.12 µM). For the same compound, the MIC80 (Candida albicans [2]) was 0.125 µg/mL (≈ 0.265 µM) and the Activity (Candida parapsilosis) was “Active”.

`O=[N+]([O-])c1ccccc1OCCCN1CCN(CC(O)(Cn2cncn2)c2ccc(F)cc2F)CC1` (racemic) gave an MIC80 (Candida albicans [1]) of 0.25 µg/mL (≈ 0.497 µM), an MIC80 (Aspergillus fumigatus) of 64 µg/mL (≈ 127 µM) and an MIC80 (Nannizzia gypsea) of 4 µg/mL (≈ 7.96 µM). It also gave an MIC80 (Candida tropicalis) of 0.25 µg/mL (≈ 0.497 µM), an MIC80 (Trichophyton rubrum) of 1 µg/mL (≈ 1.99 µM) and an MIC80 (Cryptococcus neoformans) of 4 µg/mL (≈ 7.96 µM). The MIC80 (Candida albicans [2]) was 2 µg/mL (≈ 3.98 µM) and the Activity (Candida parapsilosis) was “Active”.

In the case of `OC(CN1CCN(CCCOc2ccc(Cl)cc2)CC1)(Cn1cncn1)c1ccc(F)cc1F` (racemic), the MIC80 (Candida albicans [1]) is reported as 0.0156 µg/mL (≈ 0.0317 µM), the MIC80 (Aspergillus fumigatus) is reported as 4 µg/mL (≈ 8.13 µM) and the MIC80 (Nannizzia gypsea) is reported as 0.25 µg/mL (≈ 0.508 µM). It also gave an MIC80 (Candida tropicalis) of 0.0156 µg/mL (≈ 0.0317 µM), an MIC80 (Trichophyton rubrum) of 0.0156 µg/mL (≈ 0.0317 µM) and an MIC80 (Cryptococcus neoformans) of 0.25 µg/mL (≈ 0.508 µM). For the same compound, the MIC80 (Candida albicans [2]) was 0.125 µg/mL (≈ 0.254 µM) and the Activity (Candida parapsilosis) was “Active”.

In the case of `Cc1ccccc1OCCCN1CCN(CC(O)(Cn2cncn2)c2ccc(F)cc2F)CC1` (racemic), the MIC80 (Candida albicans [1]) is reported as 0.0625 µg/mL (≈ 0.133 µM), the MIC80 (Aspergillus fumigatus) is reported as 32 µg/mL (≈ 67.9 µM) and the MIC80 (Nannizzia gypsea) is reported as 1 µg/mL (≈ 2.12 µM). The MIC80 (Candida tropicalis) was 0.0625 µg/mL (≈ 0.133 µM), the MIC80 (Trichophyton rubrum) was 0.25 µg/mL (≈ 0.53 µM) and the MIC80 (Cryptococcus neoformans) was 1 µg/mL (≈ 2.12 µM). For the same compound, the MIC80 (Candida albicans [2]) was 0.125 µg/mL (≈ 0.265 µM) and the Activity (Candida parapsilosis) was “Active”.

With `OC(CN1CCN(CCCOc2ccc(F)cc2)CC1)(Cn1cncn1)c1ccc(F)cc1F` (racemic) the MIC80 (Candida albicans [1]) was 0.0156 µg/mL (≈ 0.0328 µM), the MIC80 (Aspergillus fumigatus) was 32 µg/mL (≈ 67.3 µM) and the MIC80 (Nannizzia gypsea) was 1 µg/mL (≈ 2.1 µM). It also gave an MIC80 (Candida tropicalis) of 0.0625 µg/mL (≈ 0.131 µM), an MIC80 (Trichophyton rubrum) of 0.25 µg/mL (≈ 0.526 µM) and an MIC80 (Cryptococcus neoformans) of 1 µg/mL (≈ 2.1 µM). For the same compound, the MIC80 (Candida albicans [2]) was 32 µg/mL (≈ 67.3 µM) and the Activity (Candida parapsilosis) was “Active”.

`Cc1ccc(OCCCN2CCN(CC(O)(Cn3cncn3)c3ccc(F)cc3F)CC2)cc1` (racemic) showed an MIC80 (Candida albicans [1]) of 0.0156 µg/mL (≈ 0.0331 µM), an MIC80 (Aspergillus fumigatus) of 8 µg/mL (≈ 17 µM) and an MIC80 (Nannizzia gypsea) of 0.25 µg/mL (≈ 0.53 µM). For the same compound, the MIC80 (Candida tropicalis) was 0.0625 µg/mL (≈ 0.133 µM), the MIC80 (Trichophyton rubrum) was 0.0625 µg/mL (≈ 0.133 µM) and the MIC80 (Cryptococcus neoformans) was 0.25 µg/mL (≈ 0.53 µM). The MIC80 (Candida albicans [2]) was 0.12 µg/mL (≈ 0.254 µM) and the Activity (Candida parapsilosis) was “Active”.

`CC(=O)Nc1ccc(OCCCN2CCN(CC(O)(Cn3cncn3)c3ccc(F)cc3F)CC2)cc1` (racemic) showed an MIC80 (Candida albicans [1]) of 0.25 µg/mL (≈ 0.486 µM), an MIC80 (Aspergillus fumigatus) of over 64 µg/mL and an MIC80 (Nannizzia gypsea) of 4 µg/mL (≈ 7.77 µM). For the same compound, the MIC80 (Candida tropicalis) was 0.25 µg/mL (≈ 0.486 µM), the MIC80 (Trichophyton rubrum) was 0.25 µg/mL (≈ 0.486 µM) and the MIC80 (Cryptococcus neoformans) was 1 µg/mL (≈ 1.94 µM). The MIC80 (Candida albicans [2]) was 2 µg/mL (≈ 3.89 µM) and the Activity (Candida parapsilosis) was “Active”.

In the case of `OC(CN1CCN(CCCOc2ccccc2Br)CC1)(Cn1cncn1)c1ccc(F)cc1F` (racemic), the MIC80 (Candida albicans [1]) is reported as 0.0625 µg/mL (≈ 0.117 µM), the MIC80 (Aspergillus fumigatus) is reported as 16 µg/mL (≈ 29.8 µM) and the MIC80 (Nannizzia gypsea) is reported as 1 µg/mL (≈ 1.86 µM). The MIC80 (Candida tropicalis) was 0.0156 µg/mL (≈ 0.0291 µM), the MIC80 (Trichophyton rubrum) was 0.25 µg/mL (≈ 0.466 µM) and the MIC80 (Cryptococcus neoformans) was 1 µg/mL (≈ 1.86 µM). The MIC80 (Candida albicans [2]) was 8 µg/mL (≈ 14.9 µM) and the Activity (Candida parapsilosis) was “Active”.

`OC(CN1CCN(CCCCOc2ccccc2)CC1)(Cn1cncn1)c1ccc(F)cc1F` (racemic) gave an MIC80 (Candida albicans [1]) of 0.25 µg/mL (≈ 0.53 µM), an MIC80 (Aspergillus fumigatus) of 8 µg/mL (≈ 17 µM) and an MIC80 (Nannizzia gypsea) of 4 µg/mL (≈ 8.48 µM). It also gave an MIC80 (Candida tropicalis) of 0.25 µg/mL (≈ 0.53 µM), an MIC80 (Trichophyton rubrum) of 1 µg/mL (≈ 2.12 µM) and an MIC80 (Cryptococcus neoformans) of 1 µg/mL (≈ 2.12 µM). For the same compound, the MIC80 (Candida albicans [2]) was 32 µg/mL (≈ 67.9 µM) and the Activity (Candida parapsilosis) was “Active”.

Compound `OC(Cn1cncn1)(Cn1cncn1)c1ccc(F)cc1F` [FLUCONAZOLE] has an MIC80 (Candida albicans [1]) of 1 µg/mL (≈ 3.27 µM), an MIC80 (Aspergillus fumigatus) of over 64 µg/mL and an MIC80 (Nannizzia gypsea) of 16 µg/mL (≈ 52.2 µM). It also gave an MIC80 (Candida tropicalis) of 1 µg/mL (≈ 3.27 µM), an MIC80 (Trichophyton rubrum) of 4 µg/mL (≈ 13.1 µM) and an MIC80 (Cryptococcus neoformans) of 1 µg/mL (≈ 3.27 µM). The MIC80 (Candida albicans [2]) was over 64 µg/mL and the Activity (Candida parapsilosis) was “Active”.

Work on `CCC(C)n1ncn(-c2ccc(N3CCN(c4ccc(OCC5COC(Cn6cncn6)(c6ccc(Cl)cc6Cl)O5)cc4)CC3)cc2)c1=O` (centres undefined) [ITRACONAZOLE] yielded an MIC80 (Candida albicans [1]) of 0.125 µg/mL (≈ 0.177 µM), an MIC80 (Aspergillus fumigatus) of 2 µg/mL (≈ 2.83 µM) and an MIC80 (Nannizzia gypsea) of 0.25 µg/mL (≈ 0.354 µM). For the same compound, the MIC80 (Candida tropicalis) was 0.125 µg/mL (≈ 0.177 µM), the MIC80 (Trichophyton rubrum) was 0.125 µg/mL (≈ 0.177 µM) and the MIC80 (Cryptococcus neoformans) was 0.125 µg/mL (≈ 0.177 µM). For the same compound, the MIC80 (Candida albicans [2]) was over 64 µg/mL and the Activity (Candida parapsilosis) was “Active”.

`C[C@@H](c1ncncc1F)[C@](O)(Cn1cncn1)c1ccc(F)cc1F` [VORICONAZOLE] gave an MIC80 (Candida albicans [1]) of 0.0625 µg/mL (≈ 0.179 µM), an MIC80 (Aspergillus fumigatus) of 0.5 µg/mL (≈ 1.43 µM) and an MIC80 (Nannizzia gypsea) of 0.0625 µg/mL (≈ 0.179 µM). The MIC80 (Candida tropicalis) was 0.0625 µg/mL (≈ 0.179 µM), the MIC80 (Trichophyton rubrum) was 0.0625 µg/mL (≈ 0.179 µM) and the MIC80 (Cryptococcus neoformans) was 0.0625 µg/mL (≈ 0.179 µM). The MIC80 (Candida albicans [2]) was over 64 µg/mL and the Activity (Candida parapsilosis) was “Active”.
